ChEMBL document CHEMBL1153931
pIC50: −log10 of the molar value. Converted amounts (≈) assume the structure as drawn.

Each molecule was assayed against T1, NH(3)-dependent NAD(+) synthetase (Bacillus anthracis, UniProt Q81RP3) (assay: Inhibition of Bacillus anthracis NAD synthetase).
T1 sequence (Q81RP3 whole entry): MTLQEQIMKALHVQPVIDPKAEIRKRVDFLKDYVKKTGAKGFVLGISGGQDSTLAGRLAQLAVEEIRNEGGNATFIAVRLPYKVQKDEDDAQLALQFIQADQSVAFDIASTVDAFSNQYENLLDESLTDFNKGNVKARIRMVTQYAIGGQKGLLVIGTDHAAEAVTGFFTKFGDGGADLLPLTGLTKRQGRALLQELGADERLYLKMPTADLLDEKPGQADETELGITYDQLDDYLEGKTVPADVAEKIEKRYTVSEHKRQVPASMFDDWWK
Outline: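 Purified B. anthracis NADs (6 μg/ml) in 60 mM HEPPS pH 8.5 with 0.5 mM NH4Cl, 20 mM KCl, 10 mM MgCl2, 0.1 mM NaAD, 2.5% DMSO and 0.3% BOG. Started with 0.2 mM ATP, quenched with guanidine-HCl after 10 min. Compounds tested 600 to 0.6 μM in doubling dilutions. NAD measured by reverse-phase HPLC peak height. IC50 is the average of duplicate runs.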
`COc1ccc(Br)c(-c2nnc(-c3ccccc3NC(=O)NC(=O)c3ccccc3Cl)o2)c1` showed a pIC50 of 3.66.
`NC(=O)c1c(NC(=S)NC(=O)c2cccc([N+](=O)[O-])c2)sc2c1CCCC2` showed a pIC50 of 3.73.
In the case of `O=C(Cn1nnc(N2CCOCC2)n1)N/N=C/c1ccc(-c2cccc([N+](=O)[O-])c2)o1`, the pIC50 was 3.96.
`N#C/C(=C\c1ccccc1[N+](=O)[O-])C(=O)c1ccccc1` was tested, and the pIC50 was 4.29.

The molecules below were run on Bacillus anthracis (assay: Antibacterial activity against Bacillus anthracis Sterne).
Type: functional
`COc1ccc(NC(=O)Nc2cccc(NC(=O)Nc3ccc(OC)cc3)c2F)cc1` was tested, and the MIC was over 240 µM.
For `O=C(COC(=O)c1ccc(NC(=O)c2ccc([N+](=O)[O-])cc2)cc1)c1ccc(F)cc1`, the MIC was over 237 µM.
In the case of `Nc1c(C(=O)c2ccc([N+](=O)[O-])cc2)sc(Nc2ccccc2)c1-c1nc2ccccc2[nH]1`, the MIC was over 240 µM.
`O=C(NC(=S)Nc1cc(-c2nc3ccccc3[nH]2)ccc1Cl)c1ccccc1[N+](=O)[O-]` was tested, and the MIC was over 240 µM.
Work on `COc1cccc(NC(=O)Nc2nnc(COc3ccc([N+](=O)[O-])cc3)s2)c1` yielded an MIC of over 240 µM.
Work on `O=C(Nc1cccc(Oc2ccc3c(c2)C(=O)N(c2ccccc2)C3=O)c1)c1cccc([N+](=O)[O-])c1` yielded an MIC of over 240 µM.
`Nc1ncnc(Nc2ccc(Cl)cc2C(=O)c2ccccc2Cl)c1[N+](=O)[O-]` showed an MIC of over 247 µM.
With `CCc1ccc(S(=O)(=O)Nc2c([N+](=O)[O-])ccc3ccccc23)cc1` the MIC was 3.8 µM (≈ 1.35 µg/mL).
For `O=C(CSc1nc(Nc2ccccc2)nc(N2CCOCC2)n1)Nc1ccc([N+](=O)[O-])cc1O`, the MIC was 15 µM (≈ 7.25 µg/mL).
In the case of `NC(=O)c1ccc(NC(=O)c2ccc(Oc3ccc([N+](=O)[O-])cc3Cl)cc2)cc1`, the MIC was over 240 µM.
Work on `COc1ccc(Br)c(-c2nnc(-c3ccccc3NC(=O)NC(=O)c3ccccc3Cl)o2)c1` yielded an MIC of over 240 µM.
Molecule `O=C(Nc1ccc(/N=N/c2ccccc2)cc1)c1ccc([N+](=O)[O-])cc1` has an MIC of over 240 µM.
Work on `O=[N+]([O-])c1ccc(-c2cnc(N/N=C/c3cccc([N+](=O)[O-])c3)nc2)cc1` yielded an MIC of over 274 µM.
`O=C(Nc1ccc([N+](=O)[O-])cc1)Nc1ccc(S(=O)(=O)Nc2ccc(Cl)c(Cl)c2)cc1` gave an MIC of 1.9 µM (≈ 0.915 µg/mL).
`O=C(Nc1cccc(/N=C/c2cc([N+](=O)[O-])ccc2O)c1)c1ccc(Cl)cc1Cl` showed an MIC of over 232 µM.
With `Cc1cc(-c2nnc(CSc3nnc(NC(=O)c4ccc(F)c(Cl)c4)s3)o2)ccc1[N+](=O)[O-]` the MIC was over 240 µM.
`COc1ccccc1NC(=O)NC(=O)c1ccc(-c2csnn2)cc1` gave an MIC of over 240 µM.
With `COc1ccc(Oc2ccc([N+](=O)[O-])cc2C(=O)Nc2ccc(S(N)(=O)=O)cc2)cc1` the MIC was over 240 µM.
Molecule `O=C(Cn1cc(/C=C/c2[nH]c(=O)[nH]c(=O)c2[N+](=O)[O-])c2ccccc21)Nc1ccc(F)cc1` has an MIC of over 223 µM.
Work on `NC(=O)c1c(NC(=S)NC(=O)c2cccc([N+](=O)[O-])c2)sc2c1CCCC2` yielded an MIC of over 240 µM.
`O=C(Nc1ccccc1)Nc1ccc(NC(=O)c2ccc(NC(=O)Nc3ccccc3)cc2)cc1` showed an MIC of over 240 µM.
`O=[N+]([O-])c1ccc(O)c(/C=N/c2cccc(O)c2)c1` showed an MIC of over 387 µM.
In the case of `Cc1c(NC(=O)c2ccc(N3CCCC3)c([N+](=O)[O-])c2)cccc1-c1nc2ccccc2[nH]1`, the MIC was over 240 µM.
In the case of `Cc1ccc(-c2nc3cc(Cl)ccc3o2)cc1CC(=O)c1cc([N+](=O)[O-])c(C)c([N+](=O)[O-])c1`, the MIC was over 240 µM.
In the case of `Cc1ccc(C(=O)Nc2cccc(-c3nc4ccccc4[nH]3)c2)cc1`, the MIC was over 240 µM.
`O=C(Nc1ccc2oc(-c3cc(Br)ccc3Cl)nc2c1)c1cccc([N+](=O)[O-])c1` was tested, and the MIC was over 240 µM.
`O=C(CCC(=O)Nc1ccc(Nc2ccccc2)cc1)Nc1ccc(Nc2ccccc2)cc1` gave an MIC of over 222 µM.
For `COc1ccccc1NC(=O)COc1ccc(/C=C(/C#N)c2nc3ccccc3[nH]2)cc1`, the MIC was over 240 µM.
In the case of `O=C(Nc1ccc([N+](=O)[O-])cc1)c1ccc(-c2nnc(-c3ccccc3)o2)cc1`, the MIC was over 259 µM.
With `O=C(Cn1nnc(N2CCOCC2)n1)N/N=C/c1ccc(-c2cccc([N+](=O)[O-])c2)o1` the MIC was over 240 µM.
Molecule `COc1ccc(CCNC(=O)NCc2cccc(CNC(=O)NCCc3ccc(OC)cc3)c2)cc1` has an MIC of over 204 µM.
`COc1ccc(NC(=O)Nc2ccc(Oc3ncnc4cc(Cl)ccc34)nc2)cc1OC1CCCC1` showed an MIC of over 240 µM.
In the case of `O=C(Nc1ccc(Cc2ccc(NC(=O)c3ccc4c(c3)OCO4)cc2)cc1)c1ccc2c(c1)OCO2`, the MIC was over 240 µM.
Work on `NC(=O)c1ccc(/N=C/c2cc([N+](=O)[O-])ccc2Cl)cc1` yielded an MIC of over 329 µM.
`O=C(Nc1cccc(C(=O)Nc2cccc3ccccc23)c1)c1cccc([N+](=O)[O-])c1` was tested, and the MIC was over 240 µM.
In the case of `O=C(Nc1ccc(S(=O)(=O)Nc2ncccn2)cc1)Nc1ccc(Cl)c(Cl)c1`, the MIC was 15 µM (≈ 6.57 µg/mL).
With `N/C(=N\OC(=O)c1ccc(Cl)c(Cl)c1)c1cccc(CSc2ccccn2)c1` the MIC was over 240 µM.
`Cc1onc(-c2ccccc2)c1NC(=O)Nc1ccc(Oc2ncnc3cc(Cl)ccc23)nc1` gave an MIC of over 240 µM.
`O=C(Nc1cccc(/N=C/c2cc([N+](=O)[O-])ccc2O)c1)c1cccc(Br)c1` gave an MIC of over 227 µM.
In the case of `N#C/C(=C\c1ccccc1[N+](=O)[O-])C(=O)c1ccccc1`, the MIC was 120 µM (≈ 33.4 µg/mL).
Molecule `CCOC(=O)C1=C(Nc2cccc3ccccc23)S/C(=C\c2ccc([N+](=O)[O-])cc2)C1=O` has an MIC of over 224 µM.
`Cc1cc(C)c2oc(-c3cccc(NC(=O)/C=C/c4cccc([N+](=O)[O-])c4)c3)nc2c1` was tested, and the MIC was over 240 µM.
For `O=C1C=C(Nc2ccccc2C(=O)O)C(=O)C=C1Nc1ccccc1C(=O)O`, the MIC was over 264 µM.
